In ChEMBL document CHEMBL1152131, “Tetrahydro-4-quinolinamines identified as novel P2Y(1) receptor antagonists” (Bioorg Med Chem Lett, 2008):

What was measured:
[1] = biological target: T1, P2Y purinoceptor 1 (Homo sapiens, UniProt P47900); assay: Displacement of [33P]2-Mes-ADP from human recombinant P2Y1 receptor expressed in human U20S cells; type: cell-based, U2OS
Method in brief: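 Membranes from BacMam-transduced U2OS cells expressing human P2Y1, [33P]-2-MeS-ADP radioligand, 0.5 mg WGA-SPA beads. Buffer: 15 mM Hepes, 145 mM NaCl, 0.1 mM MgCl2, 5 mM EDTA, 5 mM KCl. Test compound at various concentrations or DMSO vehicle. Incubated 1 h at room temperature to completion, centrifuged at 2000g, then counted.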

[2] = biological target: T1, P2Y purinoceptor 1; assay: Antagonist activity at human P2Y1 receptor in HEK293 cells assessed as intracellular calcium level by FLIPR; type: functional, cell-based
[3] = system: Platelet; assay: Inhibition of ADP-induced human platelet aggregation; type: functional, cell-based
Method in brief: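 Washed human platelets preincubated with compound for 5 min, then challenged with 10 µM ADP; aggregation followed by light transmittance aggregometry; IC50 reported.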

T1 sequence (P47900 whole entry): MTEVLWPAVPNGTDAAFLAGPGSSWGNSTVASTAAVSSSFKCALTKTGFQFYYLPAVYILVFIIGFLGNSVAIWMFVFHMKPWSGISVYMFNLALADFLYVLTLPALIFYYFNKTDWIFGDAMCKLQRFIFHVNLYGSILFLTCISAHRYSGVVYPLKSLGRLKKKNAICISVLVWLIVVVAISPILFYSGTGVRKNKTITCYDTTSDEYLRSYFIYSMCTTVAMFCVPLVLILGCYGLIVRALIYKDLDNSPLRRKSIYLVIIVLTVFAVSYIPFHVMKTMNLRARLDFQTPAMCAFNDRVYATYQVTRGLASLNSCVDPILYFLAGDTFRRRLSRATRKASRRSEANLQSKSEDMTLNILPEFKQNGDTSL

Ki [1] [µM]	IC50 [2] [µM]	Compound	other results
0.4	1.3	CC[C@@H]1[C@@H](C)[C@H](Nc2ccccc2)c2ccccc2N1C(=O)c1ccc(Cl)cc1	
	> 25	CC[C@@H]1[C@@H](C)[C@H](Nc2ccccc2)c2ccccc2N1C(=O)Nc1ccccc1Cl	
0.3	1	CC[C@@H]1[C@@H](C)[C@H](Nc2ccccc2)c2ccccc2N1C(=O)Nc1cccc(Cl)c1	
0.5	1.6	CC[C@@H]1[C@@H](C)[C@H](Nc2ccccc2)c2ccccc2N1C(=O)Nc1cccc(OC)c1	
0.3	2	CC[C@@H]1[C@@H](C)[C@H](Nc2ccccc2)c2ccccc2N1C(=O)Nc1ccc(Cl)cc1	
0.07	0.6	CC[C@@H]1[C@@H](C)[C@H](Nc2ccccc2)c2ccccc2N1C(=O)Nc1cc(Cl)cc(Cl)c1 (stereo in doubt; 6i)	
	> 25	CC[C@H]1[C@H](C)[C@@H](Nc2ccccc2)c2ccccc2N1C(=O)Nc1cc(Cl)cc(Cl)c1	
	6	CC[C@@H]1[C@@H](C)[C@H](Nc2ccccc2)c2ccccc2N1C(=O)Nc1ccc(OC)cc1	
	25	CC[C@@H]1[C@@H](C)[C@H](Nc2ccccc2)c2ccccc2N1C(=O)c1ccccc1	
0.1	1	CC[C@@H]1[C@@H](C)[C@H](Nc2ccccc2)c2ccccc2N1C(=O)Nc1cccc(Br)c1	
0.4	1.6	CC[C@@H]1[C@@H](C)[C@H](Nc2ccccc2)c2ccccc2N1C(=O)Nc1ccccc1	

More lines, now with the values behind:

Compound	Ki [1] [µM]	IC50 [2] [µM]	other results
CC[C@@H]1C[C@@H](Nc2ccccc2)c2ccccc2N1C(=O)c1ccc(OC)cc1		> 25	
CC[C@@H]1[C@@H](C)[C@H](Nc2ccccc2)c2ccccc2N1C(=O)c1ccc(Br)cc1	0.1	0.8	
COc1ccc(C(=O)N2C[C@@H](C)[C@H](Nc3ccccc3)c3ccccc32)cc1		10	
COc1ccc(C(=O)N2CC[C@H](Nc3ccccc3)c3ccccc32)cc1		> 25	
CC[C@@H]1[C@@H](C)[C@H](Nc2ccccc2)c2ccccc2N1C(=O)c1ccc([N+](=O)[O-])cc1	0.5	1.6	
CC[C@@H]1[C@@H](C)[C@H](Nc2ccccc2)c2ccccc2N1C(=O)c1cccc(OC(F)(F)F)c1		> 25	
CC[C@@H]1[C@@H](C)[C@H](Nc2ccccc2)c2ccccc2N1C(=O)Nc1cc(OC)cc(OC)c1	0.2	0.8	
CC[C@@H]1[C@@H](C)[C@H](Nc2ccccc2)c2ccccc2N1C(=O)c1ccc(OC(F)(F)F)cc1	0.1	1	
CC[C@@H]1C[C@H](Nc2ccccc2)c2ccccc2N1C(=O)c1ccc(OC)cc1	0.8	3.2	
CC[C@@H]1[C@@H](C)[C@H](Nc2ccccc2)c2ccccc2N1C(=O)Nc1cc(Cl)cc(Cl)c1 (stereo in doubt; 16)			IC50 [3]: 0.504 µM; Ki ([1]; u2os): 0.07 µM; IC50 ([2]; hek293): 0.6 µM
CC[C@@H]1[C@@H](C)[C@H](N(C)c2ccccc2)c2ccccc2N1C(=O)c1ccc(OC)cc1		> 25	
CC[C@@H]1[C@@H](C)[C@H](Nc2ccccc2)c2ccccc2N1C(=O)c1ccc(OC)cc1	0.4	0.8	
